Results: ChEMBL document CHEMBL5712911, “A homogeneous bioluminescent immunoassay to probe cellular signaling pathway regulation” (Commun Biol, 2020)
Values belong to the molecule of their own block, whether it stands above or below them. The source made the active and inactive calls. The calls are words filed in the database; no cut-off is given here.

How the values were obtained:
[1] = Effect on total STAT3 expression in human A-431 cells at 1 uM measured after 1 hr by NanoBiT cell-based immunoassay; type: toxicity; conditions: a-431, 1 h
Outline: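 A431 cells, 50,000/well, were kept overnight in serum-free medium. […] Total STAT3 was measured by NanoBiT immunoassay after 20 min digitonin lysis (antibody mix 90 min, 23 °C; Nano-Glo luminescence). Means ± S.E.M., n = 3 technical replicates.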

[2] = target: Small ribosomal subunit protein eS6 (Homo sapiens) (UniProt P62753); assay: Inhibition of S6 ribosomal protein in HEK293 cells assessed as reduction in insulin-induced S6 phosphorylation at Ser235/236 residue by NanoBiT cell-based immunoassay
[3] = target: Small ribosomal subunit protein eS6 (Homo sapiens) (UniProt P62753); assay: Inhibition of S6 ribosomal protein in HEK293 cells assessed as reduction in insulin-induced S6 phosphorylation at Ser240/244 residue by NanoBiT cell-based immunoassay
[4] = target: Small ribosomal subunit protein eS6 (Homo sapiens) (UniProt P62753); assay: Inhibition of S6 ribosomal protein in HEK293 cells assessed as reduction in serum-induced S6 phosphorylation at Ser235/236 residue by NanoBiT cell-based immunoassay
[5] = target: Small ribosomal subunit protein eS6 (Homo sapiens) (UniProt P62753); assay: Inhibition of S6 ribosomal protein in HEK293 cells assessed as reduction in serum-induced S6 phosphorylation at Ser240/244 residue by NanoBiT cell-based immunoassay
[6] = target: Eukaryotic translation initiation factor 4E-binding protein 1 (Homo sapiens) (UniProt Q13541); assay: Inhibition of 4E-BP1 in HEK293 cells assessed as reduction in insulin-induced 4E-BP1 phosphorylation at Ser65 residue by NanoBiT cell-based immunoassay
[7] = target: Eukaryotic translation initiation factor 4E-binding protein 1 (Homo sapiens) (UniProt Q13541); assay: Inhibition of 4E-BP1 in human MCF7 cells assessed as reduction in insulin-induced 4E-BP1 phosphorylation at Ser65 residue by NanoBiT cell-based immunoassay
[8] = Effect on total IkappaBalpha level in human MCF7 cells measured after 4 hrs by NanoBiT cell-based immunoassay; type: toxicity; conditions: mcf7, 4 h
Outline: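 MCF-7 cells (50,000/well) held overnight at 37 °C, 5% CO2 without serum, then given a compound titration for 4 h. Lysed 20 min in buffer with 0.1% digitonin and protease/phosphatase inhibitors; mouse and rabbit anti-IκBα primaries plus NanoBiT-labelled anti-mouse/anti-rabbit secondaries added, 90 min at 23 °C; Nano-Glo substrate; luminescence read. Means ± S.E.M., n = 3 technical replicates.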

MCF7 [9] = assay: Inhibition of IKK in human MCF7 cells assessed as reduction in TNFalpha-induced IkappaBalpha phosphorylation at serine 32 residue at 10 uM preincubated for 1 hr followed by TNFalpha-stimulation and measured after 10 mins by NanoBiT cell-based immunoassay; conditions: time 70.0 min
MCF7 [10] = assay: Inhibition of IKK in human MCF7 cells assessed as reduction in TNFalpha-induced total IkappaBalpha expression at 10 uM preincubated for 1 hr followed by TNFalpha-stimulation and measured after 10 mins by NanoBiT cell-based immunoassay; conditions: time 70.0 min
MCF7 [11] = assay: Inhibition of IKK in human MCF7 cells assessed as reduction in TNFalpha-induced p65 phosphorylation at serine 536 residue at 10 uM preincubated for 1 hr followed by TNFalpha-stimulation and measured after 10 mins by NanoBiT cell-based immunoassay; conditions: time 70.0 min
MCF7 [12] = assay: Inhibition of IKK in human MCF7 cells assessed as effect on TNFalpha-induced p65 expression at 10 uM preincubated for 1 hr followed by TNFalpha-stimulation and measured after 10 mins by NanoBiT cell-based immunoassay; conditions: time 70.0 min
MCF7 [13] = assay: Inhibition of IKK in human MCF7 cells assessed as reduction in TNFalpha-induced IkappaBalpha degradation preincubated for 1 hr followed by TNFalpha-stimulation and measured after 30 mins by NanoBiT cell-based immunoassay; conditions: time 1.5 hrs
Outline: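 MCF-7 cells (50,000/well, seeded overnight) were preincubated 1 h with graded inhibitor concentrations, then stimulated with TNFα (50 ng per ml, 30 min). Digitonin lysis was followed by NanoBiT total IκBα immunoassay: a rabbit/mouse primary pair plus SmBiT/LgBiT-labelled secondaries for 90 min at 23 °C, then Nano-Glo substrate and luminescence read. IC50 was taken from the dose–response.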

HeLa [14] = assay: Inhibition of IKK in human HeLa cells assessed as reduction in TNFalpha-induced IkappaBalpha phosphorylation at serine 32 residue preincubated for 1 hr followed by TNFalpha-stimulation and measured after 10 mins by NanoBiT cell-based immunoassay; conditions: time 70.0 min
Ramos [15] = assay: Inhibition of IKK in human Ramos cells assessed as reduction in TNFalpha-induced IkappaBalpha phosphorylation at serine 32 residue preincubated for 1 hr followed by TNFalpha-stimulation and measured after 10 mins by NanoBiT cell-based immunoassay; conditions: time 70.0 min
[16] = test system: Primary mammary epithelial cell; assay: Inhibition of IKK in human primary mammary epithelial cells assessed as reduction in TNFalpha-induced IkappaBalpha phosphorylation at serine 32 residue preincubated for 1 hr followed by TNFalpha-stimulation and measured after 10 mins by NanoBiT cell-based immunoassay; conditions: time 70.0 min
HeLa [17] = assay: Inhibition of IKK in human HeLa cells assessed as reduction in IL-1beta-induced IkappaBalpha phosphorylation at serine 32 residue preincubated for 1 hr followed by IL-1beta-stimulation and measured after 10 mins by NanoBiT cell-based immunoassay; conditions: time 70.0 min
Ramos [18] = assay: Inhibition of IKK in human Ramos cells assessed as reduction in IL-1beta-induced IkappaBalpha phosphorylation at serine 32 residue preincubated for 1 hr followed by IL-1beta-stimulation and measured after 10 mins by NanoBiT cell-based immunoassay; conditions: time 70.0 min
[19] = test system: Primary mammary epithelial cell; assay: Inhibition of IKK in human primary mammary epithelial cells assessed as reduction in IL-1beta-induced IkappaBalpha phosphorylation at serine 32 residue preincubated for 1 hr followed by IL-1beta-stimulation and measured after 10 mins by NanoBiT cell-based immunoassay; conditions: time 70.0 min
MCF7 [20] = assay: Inhibition of IKK in human MCF7 cells assessed as reduction in IL-1beta-induced IkappaBalpha phosphorylation at serine 32 residue preincubated for 1 hr followed by IL-1beta-stimulation and measured after 10 mins by NanoBiT cell-based immunoassay; conditions: dose 10.0 µM, time 70.0 min
MCF7 [21] = assay: Inhibition of IKK in human MCF7 cells assessed as reduction in IL-1beta-induced p65 phosphorylation at serine 536 residue preincubated for 1 hr followed by IL-1beta-stimulation and measured after 10 mins by NanoBiT cell-based immunoassay; conditions: time 70.0 min

Chain of Eukaryotic translation initiation factor 4E-binding protein 1 (Homo sapiens) (Q13541 whole entry): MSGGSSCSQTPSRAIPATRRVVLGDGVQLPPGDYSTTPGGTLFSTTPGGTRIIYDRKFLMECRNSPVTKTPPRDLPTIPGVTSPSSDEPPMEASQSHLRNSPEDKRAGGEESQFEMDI

Structure (SMILES): N#CC[C@H](C1CCCC1)n1cc(-c2ncnc3[nH]ccc23)cn1 [RUXOLITINIB]
Activity [1]: Non-Toxic

inhibition [2]: Active
inhibition [3]: Active
inhibition [4]: Active
inhibition [5]: Active
inhibition [6]: Active
inhibition [7]: Active
Structure (SMILES): CO[C@H]1C[C@@H]2CC[C@@H](C)[C@@](O)(O2)C(=O)C(=O)N2CCCC[C@H]2C(=O)O[C@H]([C@H](C)C[C@@H]2CC[C@@H](O)[C@H](OC)C2)CC(=O)[C@H](C)/C=C(\C)[C@@H](O)[C@@H](OC)C(=O)[C@H](C)C[C@H](C)/C=C/C=C/C=C/1C

Structure (SMILES): C[C@]12CC[C@@H]3c4ccc(O)cc4C[C@@H](CCCCCCCCC[S+]([O-])CCCC(F)(F)C(F)(F)F)[C@H]3[C@@H]1CC[C@@H]2O (stereo partly specified) [FULVESTRANT]
Activity [8]: Non-Toxic

Structure (SMILES): O=C(c1ccc(Nc2nccc(-c3cc4ccccc4s3)n2)cc1)N1CCC(N2CCCC2)CC1
inhibition (MCF7 [9]): Active
inhibition (MCF7 [10]): Active
inhibition (MCF7 [11]): Active
inhibition (MCF7 [12]): inactive
inhibition (MCF7 [13]): Dose-Dependent Effect
inhibition (HeLa [14]): Active
inhibition (Ramos [15]): Active
inhibition [16]: Active
inhibition (HeLa [17]): Active
inhibition (Ramos [18]): Active
inhibition [19]: Active
inhibition (MCF7 [20]): Active
inhibition (MCF7 [21]): Active
